In PMC4104500 (Biochemistry, 2013):

Key:
CIB1 = molecular target: T1, CIB1 (Homo sapiens, UniProt Q99828); test: Isothermal titration calorimetry; type: binding
T1 sequence (Q99828 1-191): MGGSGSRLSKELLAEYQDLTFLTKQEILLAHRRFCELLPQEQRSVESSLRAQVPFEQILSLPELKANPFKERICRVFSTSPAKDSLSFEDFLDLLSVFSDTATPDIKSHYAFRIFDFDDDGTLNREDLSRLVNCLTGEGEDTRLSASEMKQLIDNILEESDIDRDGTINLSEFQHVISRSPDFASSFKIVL
Summary of the method: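 Recombinant CIB1 from E. coli BL21(DE3), His tag removed by TEV, dialyzed into 50 mM HEPES pH 7.4, 150 mM NaCl, 0.1 mM CaCl₂ unless otherwise noted, at 100 µM in cell. Peptides (0.8–1 mM, same buffer) injected as 10 µL every 300 s at 15 °C or 26 °C. Dilution heats taken from post-saturation injections; one-site fit; TΔS and ΔG calculated.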

[1] = molecular target: Human wild type CIB1 (calcium and integrin binding protein 1) (human) (UniProt Q99828); test: ITC
[2] = molecular target: T2, Human wild type CIB1 (calcium and integrin binding protein 1) (human, UniProt Q99828 1-191); test: ITC
T2 sequence (looked up): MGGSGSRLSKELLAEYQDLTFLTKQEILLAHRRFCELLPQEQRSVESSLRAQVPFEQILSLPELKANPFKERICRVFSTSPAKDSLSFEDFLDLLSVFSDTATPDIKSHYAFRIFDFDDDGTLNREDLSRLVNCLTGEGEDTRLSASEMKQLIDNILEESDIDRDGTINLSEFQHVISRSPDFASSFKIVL

[3] = molecular target: T2, Human wild type CIB1 (calcium and …); test: pull-down
[4] = ITC buffer without any NaCl, calculated value

Molecule	Kd [2] [µM]	dH [2] [kJ/mol]	stoichiometry N [2]	other results
αIIb: synthetic cytoplasmic tail (CT) peptide of integrin αIIb; sequence in Table S1	–	–	–	TΔS (CIB1; ITC buffer with 150 mM NaCl, calculated from ΔG = ΔH − TΔS): 17.1 kJ/mol; ΔG (CIB1; ITC buffer with 150 mM NaCl, calculated from ΔG = −RT ln Ka): -33.4 kJ/mol; TΔS (CIB1; [4]): -2.4 kJ/mol; ΔG (CIB1; [4]): -31.7 kJ/mol
integrin α4 cytoplasmic tail (CT) peptide	–	–	–	dH [1]: 32.7 kJ/mol
IILLLWKCGFFKRARTRALYEAKRQKAEMKSQPSETERLTDDY [integrin α3 cytoplasmic tail (CT) peptide]	5.1	4.2	1	–
LIYILYKLGFFKRSLPYGTAMEKAQLKPPATSDA [integrin α5 cytoplasmic tail (CT) peptide]	6.9	21.4	0.9	–
integrin αL cytoplasmic tail (CT) peptide (peptide) IFIVLYKVGFFKRNLKEKMEAGRGVPNGIPAEDSEQLASGQEAGDPGCLKPLHEKDSESGGGKD	3.2	8.2	1.1	–
LVFVMYRMGFFKRVRPPQEEQEREQLQPHENGEGNSET [integrin αV cytoplasmic tail (CT) peptide, wild type]	4.3	7.3	0.9	–
LVLAMWKVGFFKRNRPPLEEDDEEGE (domain or fragment, human, UniProt P08514 1014-1039, looked up) [MBP-αIIb cytoplasmic tail fusion protein]	–	–	–	binding result [3]: binds
LVFVMYRMGFFKRVRPPQEEQEREQLQPHENGEGNSET (domain or fragment, human, UniProt P06756 1011-1048, looked up) [MBP-αV cytoplasmic tail fusion protein]	–	–	–	binding result [3]: binds
